Compounds with a hit are over-represented: about 3% of the library has one in this group of screens.
aDG glyco act – alpha-DG glycosylation activation. activation, % at 10 µM. Pro5-aDG cells, alpha-DG glycosylation AlphaScreen (IIH6); 0% Pro5, 100% B10-LARGE cell signal. actives 0.22% (n = 360,000);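 active = activation of at least 8% versus controls, or a plate z-score of at least 8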;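 note: Pro5 are CHO cells carrying HIG-tagged alpha-DG that lacks glycosylation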
NPR2 activator – GC-B (human) receptor activation; P20594; HEK293-GC-B cells, CNP EC30, cGMP TR-FRET; 0% at EC30 CNP, 100% saturating CNP; activation, % at 10 µM; actives 0.11% (n = 370,000);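 active = activation at 10 µM reaching about 35% in either raw or pattern-adjusted values, limit read from the data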
NPR1 activator – GC-A (human) enzyme activation; P16066; HEK293 GC-A cells, cGMP TR-FRET, EC30 ANP; 0% at EC30 ANP, 100% saturating ANP; activation, % at 10 µM; actives 0.14% (n = 370,000); in the data active = activation above about 40%
JMJD2C inh – inhibitors of human GASC-1 (JMJD2C) demethylase; GST-JMJD2C(1-420) H3K9me3 demethylation, DELFIA europium; inhibition, % at 2.35 µM; actives 0.069% (n = 330,000);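 active = more than half of a compound's replicate wells show inhibition beyond 50%, single wells judged on their own value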;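 note: signal counts dimethyl H3K9 product captured on neutravidin plate; 0% = median of DMSO wells and 100% = 0.3 times that DMSO median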
Hep lipid drop – hepatic lipid droplet formation modulation; AML12 mouse hepatocytes, oleate lipid droplets, BODIPY imaging; inhibition, % at 6.5 µM; actives 0.4% (n = 240,000); AID 1656;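 active = lipid droplet intensity inhibited by at least 50%, with more than 500 cells counted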
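Technique: fluorescence imaging, 20x objective, two fields per well / Assay system: AML12 hepatocytes (mouse) / Measure: % inhibition of lipid droplet signal / Doses: 6.5 µM single-point dosing / Incubation: overnight exposure / Reagent: 100 µM oleic acid challenge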
GRIN3A LBD mod – modulates the human NR3A ligand-binding domain | NR3A LBD differential scanning fluorimetry, Tm shift; 0% = protein alone, 100% = glycine-bound protein | Tm shift relative to glycine control, % at 25 µM | actives 2.5% (n = 340,000) | AID 1259313;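 active = melting temperature shift of at least 10% of the positive control shift, at one fixed dose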
The depositor's hits bear a star; / = no result given.

SMILES	aDG glyco act	NPR2 activator	NPR1 activator	JMJD2C inh	Hep lipid drop	GRIN3A LBD mod
COc1ccc(C)cc1NS(=O)(=O)c1ccc(NC(=O)CN(c2cc([N+](=O)[O-])ccc2C)S(C)(=O)=O)cc1	1	-1	-1	-1	15	20*
O=C(NCCc1c[nH]c2ccccc12)c1ccccc1	0	1	1	15	-7	13*
Cc1ccc(CNC(=O)C2CCC(=O)N(CCc3ccc(Cl)cc3)C2)cc1 (stereo not drawn)	0	-2	1	-21	-10	2
Cc1ccc(-n2c(SCC(=O)Nc3ccccc3-c3ccccc3)nnc2-c2ccccn2)cc1	/	-9	-6	/	/	/
O=C(OC1CCOC1=O)c1ccc(CO)cc1 (stereo not drawn)	0	-3	1	92	15	0
C=CCN1C(=O)[C@@H](CC(=O)N2CCN(C(=O)C3CC3)CC2)[C@]2(C(=O)OCC)CCCCC/C=C/12	/	-2	4	/	/	/
N#CCSc1nc(-c2ccccc2)c2cc(Cl)ccc2n1	0	5	5	2	8	18*
O=C1c2ccccc2CCC12N=NCC2c1ccc(Cl)cc1 (stereo not drawn)	0	0	0	4	/	1
O=C(CSc1ccc(C(F)(F)F)cc1[N+](=O)[O-])Nc1ccc2ccccc2c1	0	5	-3	2	16	35*
c1ccc(-c2cc(-c3nc4ccccc4[nH]3)c3ccccc3n2)cc1	0	23	16	-1	-5	22*
Cn1nc(C(=O)N2CCN(S(=O)(=O)c3ccccc3)CC2)c2ccccc2c1=O	0	0	-3	-8	/	12*
CCOc1ccc(C(=O)NCc2ccccc2)cc1Br	0	-4	2	0	0	12*
COC(=O)[C@H](CCSC)NC(=O)Cn1cnc(C(=O)Nc2ccc(C)c(C)c2)n1	0	4	7	/	/	13*
CC(C)c1ccc(NC(=O)c2cc(S(=O)(=O)NCC3COc4ccccc4O3)ccc2F)cc1 (stereo not drawn)	1	2	-2	-6	-24	19*
O=S(=O)(NN=Cc1ccc(O)cc1O)c1cc(Cl)c(Cl)cc1Cl	0	0	2	/	/	22*
Cc1ccnc(N/C=C(/NC(=O)c2ccccc2)C(=O)N/N=C\c2ccc(Cl)cc2)n1	0	3	52*	3	-14	-1
O=C(CSc1nnc(-c2ccc3c(c2)OCO3)n1-c1ccccc1)c1ccccc1	0	4	-4	-7	-26	16*
CNC(=O)c1cc(Oc2ccc(NC(=O)Nc3ccc(Cl)c(C(F)(F)F)c3)cc2)ccn1	1	7	-8	/	/	12*
O=C(CN1C(=O)NC2(CCCC2)C1=O)Nc1nc(-c2ccc(F)cc2)cs1	0	7	45*	-10	/	2
COc1ccc(CN2CC(=O)N(c3cccc(Cl)c3)C2=S)cc1OC	0	2	44*	9	-1	-4
O=C(Nc1ccc(-c2csc(Nc3ccc(Cl)cc3)n2)cc1)c1ccccc1	0	-9	-4	30	/	-1
CCc1cc2cccc(C)c2nc1SCC(=O)NNC(=O)c1ccco1	0	3	-4	-6	5	-1
CCC(=O)Nc1cccc(C2=NOC3(C2)C[C@@H](C(N)=O)N(C(=O)C(c2ccccc2)c2ccccc2)C3)c1 (stereo partly drawn)	0	2	-1	-1	-50	-3
COc1ccc(NC(=O)C2CCC(=O)N2C(=O)OCc2ccccc2)cc1 (stereo not drawn)	0	3	1	2	-2	11*
Cn1c(-c2sc(=S)n(-c3ccccc3)c2N)nc2ccccc21	0	0	3	-6	/	5
SMILES	aDG glyco act	NPR2 activator	NPR1 activator	JMJD2C inh	Hep lipid drop	GRIN3A LBD mod
CS(=O)(=O)OC12CCCN(C1)/C(=C/c1ccc(Cl)cc1)C2 (stereo not drawn)	/	-14	-1	/	/	/
O=[N+]([O-])c1c(Nc2ccccn2)cc(Cl)c2nonc12	0	43*	50*	7	-8	-3
O=C(Cc1ccccc1)Nc1ccc(C(=O)Nc2ccc(O)cc2)cc1	0	4	-2	-22	3	35*
COc1ccc(NS(=O)(=O)c2ccc(NN=Cc3ccc(C(=O)O)cc3)c([N+](=O)[O-])c2)cc1	/	-1	2	2	/	/
CC1(C)NC(=O)N(CC(=O)Nc2nc(-c3ccc(F)cc3)cs2)C1=O	0	7	48*	3	-2	0
O=C(Nc1nc2ccc(F)cc2s1)c1ccc(N2CCCC2=O)cc1	0	-4	21	4	/	11*
COc1ccc(S[C@]2(C(=O)N3CCOCC3)CC(=O)N(c3ccc(OC)cc3)[C@@H]2c2ccc(OC)cc2)cc1	/	-7	-7	/	/	/
CCCC(C(=O)NCc1ccc(OC)cc1)N(Cc1ccco1)C(=O)c1snc(C(N)=O)c1N (stereo not drawn)	0	-12	-35	7	/	14*
CN(C)CCNS(=O)(=O)c1ccc(N2CCN(c3ccc(F)cc3)CC2)c([N+](=O)[O-])c1	9.1*	-5	-3	-7	-20	0
COc1ccccc1NC(=O)Nc1ccc(NC(=O)c2ccccc2O)cc1	0	2	3	-15	9	32*
O=C(CSc1ccccn1)Nc1ccc2c(c1)OCCO2	0	2	2	2	/	4
COc1ccc(C(=O)CCN2CCCCCC2)cc1	2	-15	33	10	/	0
Oc1ccc(/C=N/Nc2ccnc3cc(Cl)ccc23)cc1O	0	-14	-7	-12	4	21*
O=C(COc1ccc2c(c1)OCO2)Nc1ccc2c(c1)oc1ccccc12	3	2	1	-18	5	5
O=C(Nc1ccc2c(c1)OCO2)Nc1ccc(F)cc1F	0	0	3	-1	-2	1
Cc1ccc(-c2c(C(=O)N/N=C/c3c[nH]c4ccccc34)nnn2-c2nonc2N)cc1	0	0	0	-4	7	26*
COC(=O)C1=C(C)N(Cc2ccccc2C(F)(F)F)C(=NCc2ccc(OC)cc2)NC1c1cccc(Cl)c1 (stereo not drawn)	/	-20	-10	/	/	/
CC1=NC2=CC=CC3=NC(C(Cl)(Cl)Cl)=NC(=N1)N23	/	-1	6	/	/	/
O=C(N/N=C\c1ccc(-c2cccc(Cl)c2)o1)C(=O)NC1CCCC1	0	-1	-5	-1	5	24*
O=C(NCc1ccco1)C1CCCN(S(=O)(=O)c2ccccc2[N+](=O)[O-])C1 (stereo not drawn)	/	-4	3	/	/	/
O=C(O)c1ccc(COc2ccccc2Cl)cc1	0	1	9	-4	/	13*
Cc1ccc2nc(C3CCCN(C(=O)NCc4ccccc4)C3)[nH]c2c1 (stereo not drawn)	0	8	0	1	/	16*
